In ChEMBL document CHEMBL5696442, “Discovery of type II inhibitors of TGFβ-activated kinase 1 (TAK1) and mitogen-activated protein kinase kinase kinase kinase 2 (MAP4K2)” (J Med Chem, 2015) one finds inhibition data, which are given here for two compounds.

Test [1] deals with Cyclin-dependent kinase 17 (Homo sapiens) (UniProt Q00537). The experiment in a line: Inhibition of PCTAIRE2 Lys1 labeling site harbouring SKLTENLVALKEIR in human A-375 cells at 5 uM by KiNativ Profiling analysis relative to control. The test is classed as cell-based.
Cyclin-dependent kinase 17 (Homo sapiens), sequence (Q00537 whole entry, looked up): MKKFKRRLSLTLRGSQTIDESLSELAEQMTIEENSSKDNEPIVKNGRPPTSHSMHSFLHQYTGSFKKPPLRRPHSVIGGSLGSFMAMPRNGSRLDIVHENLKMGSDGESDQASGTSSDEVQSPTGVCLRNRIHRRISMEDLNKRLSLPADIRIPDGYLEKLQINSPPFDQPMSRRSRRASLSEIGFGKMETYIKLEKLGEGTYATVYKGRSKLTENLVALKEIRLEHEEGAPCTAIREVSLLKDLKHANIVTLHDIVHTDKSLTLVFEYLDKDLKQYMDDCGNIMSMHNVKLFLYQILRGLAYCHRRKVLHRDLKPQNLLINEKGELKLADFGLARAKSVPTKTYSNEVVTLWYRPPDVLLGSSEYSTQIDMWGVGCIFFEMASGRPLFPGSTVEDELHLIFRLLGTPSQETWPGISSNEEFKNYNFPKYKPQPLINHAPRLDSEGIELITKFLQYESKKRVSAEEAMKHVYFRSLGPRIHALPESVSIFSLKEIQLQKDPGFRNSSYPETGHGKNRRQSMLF
Test [2] concerns the target Tyrosine-protein kinase Fer (Homo sapiens, UniProt P16591). The experiment in a line: Inhibition of FER Lys1 labeling site in human A-375 cells at 5 uM by KiNativ Profiling analysis relative to control. The class given is cell-based.
The target in test [3] is T1, Phosphatidylinositol 5-phosphate 4-kinase type-2 gamma (Homo sapiens) (UniProt Q8TBX8).
T1 sequence (whole entry): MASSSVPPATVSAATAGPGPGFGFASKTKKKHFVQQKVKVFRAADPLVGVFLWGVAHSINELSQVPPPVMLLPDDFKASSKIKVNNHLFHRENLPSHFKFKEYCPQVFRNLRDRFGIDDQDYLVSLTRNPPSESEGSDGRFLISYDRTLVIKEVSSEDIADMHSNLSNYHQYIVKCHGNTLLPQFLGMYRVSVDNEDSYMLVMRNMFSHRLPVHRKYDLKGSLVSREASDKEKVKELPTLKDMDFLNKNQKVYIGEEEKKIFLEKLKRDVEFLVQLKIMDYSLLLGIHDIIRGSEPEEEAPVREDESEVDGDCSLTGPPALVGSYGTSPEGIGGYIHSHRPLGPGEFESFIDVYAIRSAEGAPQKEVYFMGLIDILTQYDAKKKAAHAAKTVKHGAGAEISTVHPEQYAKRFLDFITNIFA
The experiment in a line: Inhibition of PIP4K2C ATP labeling site harbouring VKELPTLKDMDFLNK in human A-375 cells at 0.5 uM by KiNativ Profiling analysis relative to control. The class given is cell-based. A digest of the protocol:
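Live A375 melanoma cells were treated with compound at 5 or 0.5 μM, then lysed. Lysates were labeled with a lysine-reactive ATP or ADP-biotin probe. Read-out was the compound's protection of kinase labeling sites from probe labeling (KiNativ).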

Test [4] deals with Ribosomal protein S6 kinase alpha-2 (Homo sapiens) (UniProt Q15349). The experiment in a line: Inhibition of RSK3 Protein Kinase Domain in human A-375 cells at 0.5 uM by KiNativ Profiling analysis relative to control. The class given is cell-based. A digest of the protocol:
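Live A375 melanoma cells treated with compound at 5 or 0.5 μM, then lysed. Lysate kinases were labeled with a lysine-reactive ATP or ADP-biotin probe. Inhibition was read as protection of labeling sites from the probe.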

The target in test [5] is Serine/threonine-protein kinase WNK2 (Homo sapiens) (UniProt Q9Y3S1). Briefly: Inhibition of Wnk2 Lys2 labeling site in human A-375 cells at 0.05 uM by KiNativ Profiling analysis relative to control. The test is classed as cell-based.
Serine/threonine-protein kinase WNK2 (Homo sapiens), sequence (Q9Y3S1 whole entry): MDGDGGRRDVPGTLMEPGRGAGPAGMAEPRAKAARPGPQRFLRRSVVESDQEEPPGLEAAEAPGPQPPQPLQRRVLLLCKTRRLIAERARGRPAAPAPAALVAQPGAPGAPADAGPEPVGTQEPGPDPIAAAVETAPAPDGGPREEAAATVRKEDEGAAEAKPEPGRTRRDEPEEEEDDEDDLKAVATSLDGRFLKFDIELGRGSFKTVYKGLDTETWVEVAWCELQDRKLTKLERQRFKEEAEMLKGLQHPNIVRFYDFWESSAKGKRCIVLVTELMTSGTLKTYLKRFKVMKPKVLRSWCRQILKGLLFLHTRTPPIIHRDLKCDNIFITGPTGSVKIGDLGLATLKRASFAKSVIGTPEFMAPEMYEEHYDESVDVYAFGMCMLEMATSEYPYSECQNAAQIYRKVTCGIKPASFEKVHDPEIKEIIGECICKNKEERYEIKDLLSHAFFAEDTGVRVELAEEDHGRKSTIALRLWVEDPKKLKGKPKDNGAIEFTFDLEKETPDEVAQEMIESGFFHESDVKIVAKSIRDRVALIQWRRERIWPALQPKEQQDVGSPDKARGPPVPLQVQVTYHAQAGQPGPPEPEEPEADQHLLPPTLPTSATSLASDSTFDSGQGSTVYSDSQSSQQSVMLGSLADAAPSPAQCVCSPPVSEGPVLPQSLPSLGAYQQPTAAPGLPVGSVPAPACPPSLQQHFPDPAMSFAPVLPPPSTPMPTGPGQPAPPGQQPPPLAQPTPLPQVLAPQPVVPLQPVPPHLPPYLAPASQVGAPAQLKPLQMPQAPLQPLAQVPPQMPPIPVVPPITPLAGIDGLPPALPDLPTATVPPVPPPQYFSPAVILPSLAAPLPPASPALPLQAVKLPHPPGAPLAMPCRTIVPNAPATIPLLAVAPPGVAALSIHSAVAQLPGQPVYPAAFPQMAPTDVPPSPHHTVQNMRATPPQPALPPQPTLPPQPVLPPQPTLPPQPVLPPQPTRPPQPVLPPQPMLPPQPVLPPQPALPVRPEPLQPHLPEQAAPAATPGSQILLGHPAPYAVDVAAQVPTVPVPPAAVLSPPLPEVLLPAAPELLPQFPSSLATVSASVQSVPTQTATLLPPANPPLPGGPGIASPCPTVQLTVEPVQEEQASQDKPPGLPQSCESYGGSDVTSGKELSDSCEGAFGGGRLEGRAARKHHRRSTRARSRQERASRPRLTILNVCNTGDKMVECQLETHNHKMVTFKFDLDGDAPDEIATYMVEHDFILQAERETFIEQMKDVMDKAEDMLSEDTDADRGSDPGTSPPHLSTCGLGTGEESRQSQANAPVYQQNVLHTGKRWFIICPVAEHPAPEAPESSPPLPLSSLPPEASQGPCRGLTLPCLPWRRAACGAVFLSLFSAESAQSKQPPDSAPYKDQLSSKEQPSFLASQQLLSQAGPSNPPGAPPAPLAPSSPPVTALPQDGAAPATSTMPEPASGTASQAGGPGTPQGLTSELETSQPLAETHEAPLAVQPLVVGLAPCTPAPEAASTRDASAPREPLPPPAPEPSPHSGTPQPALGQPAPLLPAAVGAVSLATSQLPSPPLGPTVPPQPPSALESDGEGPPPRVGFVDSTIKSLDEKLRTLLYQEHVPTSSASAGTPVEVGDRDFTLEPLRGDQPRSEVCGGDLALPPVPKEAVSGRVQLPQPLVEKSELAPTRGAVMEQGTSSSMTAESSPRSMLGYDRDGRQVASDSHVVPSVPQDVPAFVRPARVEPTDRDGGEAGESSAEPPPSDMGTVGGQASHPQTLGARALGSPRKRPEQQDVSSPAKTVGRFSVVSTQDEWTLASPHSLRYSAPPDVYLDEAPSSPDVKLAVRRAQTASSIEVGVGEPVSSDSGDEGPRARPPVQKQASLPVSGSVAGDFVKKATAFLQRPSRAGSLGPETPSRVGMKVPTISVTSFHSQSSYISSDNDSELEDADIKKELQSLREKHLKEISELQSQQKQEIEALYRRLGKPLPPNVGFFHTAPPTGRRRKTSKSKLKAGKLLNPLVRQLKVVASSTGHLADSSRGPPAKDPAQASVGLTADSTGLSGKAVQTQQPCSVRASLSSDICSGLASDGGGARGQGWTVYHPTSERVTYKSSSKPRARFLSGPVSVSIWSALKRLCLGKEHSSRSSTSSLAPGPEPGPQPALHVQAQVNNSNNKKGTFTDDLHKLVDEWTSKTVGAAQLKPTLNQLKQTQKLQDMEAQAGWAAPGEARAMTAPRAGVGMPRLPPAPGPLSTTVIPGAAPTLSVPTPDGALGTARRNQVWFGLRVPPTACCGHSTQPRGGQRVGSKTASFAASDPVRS
For test [6], the target named is T2, Serine/threonine-protein kinase TAO2 (Homo sapiens) (UniProt Q9UL54).
T2 sequence (whole entry): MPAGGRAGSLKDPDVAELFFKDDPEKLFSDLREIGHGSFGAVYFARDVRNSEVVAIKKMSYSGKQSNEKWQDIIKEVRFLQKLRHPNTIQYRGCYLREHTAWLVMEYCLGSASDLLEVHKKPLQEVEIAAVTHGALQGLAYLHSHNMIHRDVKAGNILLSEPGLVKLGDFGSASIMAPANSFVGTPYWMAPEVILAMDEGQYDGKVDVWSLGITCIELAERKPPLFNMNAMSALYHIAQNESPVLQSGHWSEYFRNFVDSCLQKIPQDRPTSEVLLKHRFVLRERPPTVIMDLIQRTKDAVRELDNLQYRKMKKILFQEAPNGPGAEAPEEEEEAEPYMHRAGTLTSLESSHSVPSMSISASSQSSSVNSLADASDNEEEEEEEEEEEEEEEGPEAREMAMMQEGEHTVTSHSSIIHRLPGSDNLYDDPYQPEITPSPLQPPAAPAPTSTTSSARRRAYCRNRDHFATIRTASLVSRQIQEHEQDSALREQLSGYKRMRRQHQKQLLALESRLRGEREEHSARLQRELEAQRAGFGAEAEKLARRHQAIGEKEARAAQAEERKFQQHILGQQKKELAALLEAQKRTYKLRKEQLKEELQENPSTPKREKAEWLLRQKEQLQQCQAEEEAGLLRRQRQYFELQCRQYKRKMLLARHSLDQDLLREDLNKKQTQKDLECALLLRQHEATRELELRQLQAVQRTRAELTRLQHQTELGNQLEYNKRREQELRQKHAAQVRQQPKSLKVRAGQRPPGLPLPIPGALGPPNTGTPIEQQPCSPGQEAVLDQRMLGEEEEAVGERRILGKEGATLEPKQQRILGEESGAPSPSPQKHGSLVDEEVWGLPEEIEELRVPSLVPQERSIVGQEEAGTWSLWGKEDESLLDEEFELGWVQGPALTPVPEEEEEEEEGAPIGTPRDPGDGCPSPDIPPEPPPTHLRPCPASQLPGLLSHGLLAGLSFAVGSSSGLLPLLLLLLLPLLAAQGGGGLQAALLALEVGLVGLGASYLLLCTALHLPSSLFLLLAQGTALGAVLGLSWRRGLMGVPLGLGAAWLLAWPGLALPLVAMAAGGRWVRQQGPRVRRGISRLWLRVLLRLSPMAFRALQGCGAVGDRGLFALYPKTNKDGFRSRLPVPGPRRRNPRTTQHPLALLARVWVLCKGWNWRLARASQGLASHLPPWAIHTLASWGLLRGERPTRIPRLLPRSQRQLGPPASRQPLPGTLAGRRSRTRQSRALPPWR
Briefly: Inhibition of TAO2 Lys2 labeling site in human A-375 cells at 5 uM by KiNativ Profiling analysis relative to control. The test is classed as cell-based.

Test [7] is described as follows: Inhibition of p70S6K ATP Loop labeling site harbouring DLKPENIMLNHQGHVK in human A-375 cells at 0.05 uM by KiNativ Profiling analysis relative to control. The following applies: condition cancer.
For test [8], the target named is Protein kinase C alpha type (Homo sapiens) (UniProt P17252). The experiment in a line: Inhibition of PKCa Lys2 labeling site in human A-375 cells at 0.5 uM by KiNativ Profiling analysis relative to control. The class given is cell-based.
Test [9] has as its target Cyclin-dependent kinase 17 (Homo sapiens) (UniProt Q00537). The experiment in a line: Inhibition of PCTAIRE2 Lys1 labeling site harbouring SKLTENLVALKEIRLEHEEGAPCTAIR in human A-375 cells at 0.5 uM by KiNativ Profiling analysis relative to control. The class given is cell-based.
Test [10] concerns the target Cyclin-dependent kinase 16 (Homo sapiens) (UniProt Q00536). The experiment in a line: Inhibition of PCTAIRE1 Lys1 labeling site in human A-375 cells at 0.5 uM by KiNativ Profiling analysis relative to control. The class given is cell-based.

The structures appear in SMILES notation.

Cyclin-dependent kinase 16 (Homo sapiens), sequence (Q00536 whole entry): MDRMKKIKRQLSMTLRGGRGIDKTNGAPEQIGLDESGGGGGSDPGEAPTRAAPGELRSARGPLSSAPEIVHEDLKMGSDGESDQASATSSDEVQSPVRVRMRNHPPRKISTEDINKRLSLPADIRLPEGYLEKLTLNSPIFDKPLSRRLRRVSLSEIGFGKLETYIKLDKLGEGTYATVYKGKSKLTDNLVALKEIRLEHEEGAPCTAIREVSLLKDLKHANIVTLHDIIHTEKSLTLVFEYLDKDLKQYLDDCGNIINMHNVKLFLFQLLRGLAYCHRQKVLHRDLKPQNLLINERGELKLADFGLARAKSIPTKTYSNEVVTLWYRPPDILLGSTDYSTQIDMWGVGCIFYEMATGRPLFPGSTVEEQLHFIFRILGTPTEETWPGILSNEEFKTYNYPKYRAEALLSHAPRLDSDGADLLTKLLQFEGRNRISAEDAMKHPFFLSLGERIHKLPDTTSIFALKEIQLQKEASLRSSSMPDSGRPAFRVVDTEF
Tyrosine-protein kinase Fer, sequence (P16591 whole entry, looked up): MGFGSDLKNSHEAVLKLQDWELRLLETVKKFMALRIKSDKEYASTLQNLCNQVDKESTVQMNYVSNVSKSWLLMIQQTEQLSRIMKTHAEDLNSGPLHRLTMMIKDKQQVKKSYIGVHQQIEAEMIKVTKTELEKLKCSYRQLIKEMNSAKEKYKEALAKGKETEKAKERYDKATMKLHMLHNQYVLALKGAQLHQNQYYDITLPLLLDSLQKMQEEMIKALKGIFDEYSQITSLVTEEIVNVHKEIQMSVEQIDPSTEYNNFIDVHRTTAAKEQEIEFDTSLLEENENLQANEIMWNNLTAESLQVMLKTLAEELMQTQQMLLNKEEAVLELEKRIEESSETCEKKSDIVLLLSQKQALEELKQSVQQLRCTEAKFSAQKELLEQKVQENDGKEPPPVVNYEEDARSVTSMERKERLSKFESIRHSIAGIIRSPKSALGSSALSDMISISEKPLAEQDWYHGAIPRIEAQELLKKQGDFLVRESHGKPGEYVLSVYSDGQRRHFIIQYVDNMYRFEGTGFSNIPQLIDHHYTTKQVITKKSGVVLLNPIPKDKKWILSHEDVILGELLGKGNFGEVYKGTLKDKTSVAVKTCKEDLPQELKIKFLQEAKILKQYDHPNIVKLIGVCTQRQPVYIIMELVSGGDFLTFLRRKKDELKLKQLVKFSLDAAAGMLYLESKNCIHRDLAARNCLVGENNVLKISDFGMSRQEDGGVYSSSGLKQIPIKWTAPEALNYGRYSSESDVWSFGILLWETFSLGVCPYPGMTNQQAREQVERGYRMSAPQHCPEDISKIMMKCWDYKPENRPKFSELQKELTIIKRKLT
Ribosomal protein S6 kinase alpha-2 (Homo sapiens), sequence (Q15349 whole entry, the tested form may be a part): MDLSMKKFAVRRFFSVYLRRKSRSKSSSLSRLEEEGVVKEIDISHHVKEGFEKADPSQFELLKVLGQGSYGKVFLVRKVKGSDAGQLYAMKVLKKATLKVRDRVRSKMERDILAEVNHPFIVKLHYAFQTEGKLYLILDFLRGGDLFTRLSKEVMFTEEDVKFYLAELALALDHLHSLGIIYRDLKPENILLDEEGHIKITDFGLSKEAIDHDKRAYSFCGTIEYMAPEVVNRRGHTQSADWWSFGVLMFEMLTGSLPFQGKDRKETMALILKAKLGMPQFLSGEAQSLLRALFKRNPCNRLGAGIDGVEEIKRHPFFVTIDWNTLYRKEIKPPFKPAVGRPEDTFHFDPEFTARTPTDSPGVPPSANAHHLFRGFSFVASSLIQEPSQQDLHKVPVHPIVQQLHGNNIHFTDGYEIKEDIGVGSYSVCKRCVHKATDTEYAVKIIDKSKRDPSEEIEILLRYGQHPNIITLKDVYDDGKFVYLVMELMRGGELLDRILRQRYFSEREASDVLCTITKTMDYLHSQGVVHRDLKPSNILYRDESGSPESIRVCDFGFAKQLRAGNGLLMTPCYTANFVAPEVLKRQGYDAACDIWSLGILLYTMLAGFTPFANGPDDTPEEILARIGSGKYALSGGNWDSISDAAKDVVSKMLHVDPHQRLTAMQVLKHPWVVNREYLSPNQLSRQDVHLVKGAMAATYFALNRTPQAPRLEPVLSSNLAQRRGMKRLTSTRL

The inhibition is the drop in the measured response relative to a control, in per cent. In the case of `CCN1CCN(Cc2ccc(NC(=O)c3ccc(C)c(/C=C/c4cnc5[nH]ccc5c4OC)c3)cc2C(F)(F)F)CC1`, the inhibition in [1] was 24.3%; in test [2], 80.3%; in [3], -5.8%; in test [4] it was 3.2%; in test [5] it was 7.1%; in test [6], 82.2%. Also, the inhibition in test [8] is 48.2%; in test [9], 2.4%; in test [10] it was 30.2%. In test [7], the inhibition at 0.05 µM is -14.4%.

`CCN1CCN(Cc2ccc(NC(=O)c3ccc(C)c(Oc4ccnc5[nH]ccc45)c3)cc2C(F)(F)F)CC1`: the inhibition in [1] was 73.3%; in test [2], 98.1%; in [3], 3.2%; in [4] it was 0.9%; in test [5] it was -3.5%; in [6], 82.5%. The inhibition worked out at 65% in [8], 6.9% in [9] and 47.7% in test [10]. Moreover, the inhibition at 0.05 µM in test [7] turned out to be 18.9%.
